Test results as given in ChEMBL document CHEMBL2046351, “Discovery of cyclic sulfone hydroxyethylamines as potent and selective β-site APP-cleaving enzyme 1 (BACE1) inhibitors: structure-based design and in vivo reduction of amyloid β-peptides” (J Med Chem, 2012).
Each block holds one compound with its values, some of them ahead of it.

Assays:
[1] = AUC (0 to infinity) in C57BL/6 mouse at 60 umol/kg, po dosed in carboxymethyl cellulose 0.5% w/v in water/Tween 80 (99.5/0.5, v/v) by LC/MS/MS analysis; type: ADME, organism-based; design: dose 60 umol/kg, route oral, time infinity; conditions: in vivo
Method in brief: (§1)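 Male C57BL/6 mice were dosed by oral gavage at 10 mL/kg. Blood was sampled at 0.25, 0.5, 1, 2, 4 and 6 h postdose, extracted by acetonitrile precipitation and quantified by LC-MS/MS (typical LLOQ 0.4 ng/mL). AUCinf was obtained by noncompartmental analysis of concentration–time profiles, weighting 1/Y, with at least three terminal log-linear points.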

[2] = Drug uptake in C57BL/6 mouse blood at 6 umol/kg, po dosed in carboxymethyl cellulose 0.5% w/v in water/Tween 80 (99.5/0.5, v/v) measured 4 hrs post dosing by LC/MS/MS analysis; type: ADME, organism-based; conditions: read-out: Drug uptake
Method in brief: (§2)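 Male C57BL/6 mice dosed by oral gavage, 10 mL/kg. Blood sampled 0.25, 0.5, 1, 2, 4, 6 h; brain at 1 and/or 4 h; n = 3 per time. Blood acetonitrile-precipitated, brain water-homogenized then precipitated; LC-MS/MS with weighted linear calibration.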

[3] = Ratio of drug uptake in brain to blood in C57BL/6 mouse at 2 umol/kg, iv dosed in N-methyl pyrrolidone/blank plasma (10:90 v/v) measured 1 hr post dosing by LC/MS/MS analysis; type: ADME, organism-based
Method in brief: (§3)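 Male C57BL/6 mice, saphenous vein injection under light anesthesia, 5 mL/kg. Blood at 5, 30 min and 1, 2, 4, 6, 8 h; brain at 5 min, 1, 4, 8 h; n = 3/time. LC-MS/MS after acetonitrile precipitation (brain water-homogenized). Noncompartmental analysis, 1/Y weighting, terminal slope from ≥3 points.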

MDR1 (human) = assay: Efflux ratio of permeability from basolateral to apical over apical to basolateral side of MDCK cells expressing human MDR1 at 5 uM after 2 hrs by LC/MS analysis; type: ADME, cell-based, Canis lupus familiaris; conditions: dog
Method in brief: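 MDCK cells retrovirally transduced with human MDR1, seeded on transwells ≥3 days; bidirectional transport at 5 μM, 2 h, 37 °C, LC/MS quantitation. Papp = (dQ/dt)/(A·C0), A 0.11 cm2; ER = Papp B>A / Papp A>B. Means of at least three experiments.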

Beta-secretase 1 = Beta-secretase 1 (Homo sapiens, UniProt P56817)
[4] = Drug uptake in C57BL/6 mouse blood at 60 umol/kg, po dosed in carboxymethyl cellulose 0.5% w/v in water/Tween 80 (99.5/0.5, v/v) measured 4 hrs post dosing by LC/MS/MS analysis; type: ADME, organism-based; conditions: read-out: Drug uptake; method in brief: as §2
[5] = Ratio of drug uptake in brain to blood in C57BL/6 mouse at 60 umol/kg, po dosed in carboxymethyl cellulose 0.5% w/v in water/Tween 80 (99.5/0.5, v/v) measured 4 hrs post dosing by LC/MS/MS analysis; type: ADME, organism-based; method in brief: as §2
Brain [6] = assay: Drug uptake in C57BL/6 mouse brain at 6 umol/kg, po dosed in carboxymethyl cellulose 0.5% w/v in water/Tween 80 (99.5/0.5, v/v) measured 4 hrs post dosing by LC/MS/MS analysis; type: ADME, organism-based; conditions: in vivo; method in brief: as §2
[7] = Drug uptake in C57BL/6 mouse blood at 2 umol/kg, iv dosed in N-methyl pyrrolidone/blank plasma (10:90 v/v) measured 4 hrs post dosing by LC/MS/MS analysis; type: ADME, organism-based; conditions: read-out: Drug uptake; method in brief: as §3
Brain [8] = assay: Drug uptake in C57BL/6 mouse brain at 60 umol/kg, po dosed in carboxymethyl cellulose 0.5% w/v in water/Tween 80 (99.5/0.5, v/v) measured 1 hr post dosing by LC/MS/MS analysis; type: ADME, organism-based; conditions: in vivo; method in brief: as §2
[9] = AUC (0 to infinity) in C57BL/6 mouse at 6 umol/kg, po dosed in carboxymethyl cellulose 0.5% w/v in water/Tween 80 (99.5/0.5, v/v) by LC/MS/MS analysis; type: ADME, organism-based; design: dose 6 umol/kg, time infinity, route oral; conditions: in vivo; method in brief: as §1
Cathepsin D = Cathepsin D (Homo sapiens, UniProt P07339); assay: Inhibition of human recombinant CatD using Mca-GKPILFFRLK(DNP)-dR-NH2 as substrate after 1 hr by fluorescence analysis
Brain [10] = assay: Drug uptake in C57BL/6 mouse brain at 2 umol/kg, iv dosed in N-methyl pyrrolidone/blank plasma (10:90 v/v) measured 4 hrs post dosing by LC/MS/MS analysis; type: ADME, organism-based; conditions: in vivo; method in brief: as §3
[11] = AUC (0 to infinity) in C57BL/6 mouse at 60 umol/kg, po dosed in HS15/propylenglycol/citrate buffer, pH 4.75, 50 mM (10/5/85, v/v/v) by LC/MS/MS analysis; type: ADME, organism-based; design: dose 60 umol/kg, route oral, time infinity; conditions: plasma; method in brief: as §1
[12] = Drug uptake in C57BL/6 mouse blood at 6 umol/kg, po dosed in HS15/propylenglycol/citrate buffer, pH 4.75, 50 mM (10/5/85, v/v/v) measured 1 hr post dosing by LC/MS/MS analysis; type: ADME, organism-based; conditions: read-out: Drug uptake; method in brief: as §2
[13] = AUC (0 to infinity) in C57BL/6 mouse at 6 umol/kg, po dosed in HS15/propylenglycol/citrate buffer, pH 4.75, 50 mM (10/5/85, v/v/v) by LC/MS/MS analysis; type: ADME, organism-based; design: dose 6 umol/kg, time infinity, route oral; conditions: plasma; method in brief: as §1
Brain [14] = assay: Drug uptake in C57BL/6 mouse brain at 60 umol/kg, po dosed in HS15/propylenglycol/citrate buffer, pH 4.75, 50 mM (10/5/85, v/v/v) measured 1 hr post dosing by LC/MS/MS analysis; type: ADME, organism-based; conditions: in vivo, pH 4.75, 1 h; method in brief: as §2
Brain [15] = assay: Drug uptake in C57BL/6 mouse brain at 60 umol/kg, po dosed in HS15/propylenglycol/citrate buffer, pH 4.75, 50 mM (10/5/85, v/v/v) measured 4 hrs post dosing by LC/MS/MS analysis; type: ADME, organism-based; conditions: in vivo, pH 4.75, 4 h; method in brief: as §2
Cytochrome P450 3A4 = Cytochrome P450 3A4 (Homo sapiens, UniProt P08684); assay: Inhibition of CYP3A4; type: ADME
[16] = Ratio of drug uptake in brain to blood in C57BL/6 mouse at 6 umol/kg, po dosed in HS15/propylenglycol/citrate buffer, pH 4.75, 50 mM (10/5/85, v/v/v) measured 1 hr post dosing by LC/MS/MS analysis; type: ADME, organism-based
Method in brief: (§4)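 Male C57BL/6 mice received the dose by oral gavage at 10 mL/kg. Blood and brain were collected at 1 and/or 4 h postdose. Brain was homogenised in water, and both matrices were extracted by acetonitrile precipitation and quantified by LC-MS/MS. The ratio is mean brain (nmol/g) over mean blood (nmol/mL) concentration, n = 3.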

[17] = Ratio of drug uptake in brain to blood in C57BL/6 mouse at 60 umol/kg, po dosed in HS15/propylenglycol/citrate buffer, pH 4.75, 50 mM (10/5/85, v/v/v) measured 1 hr post dosing by LC/MS/MS analysis; type: ADME, organism-based; method in brief: as §4

Sequence of Cathepsin D (P07339 65-162 limits assumed): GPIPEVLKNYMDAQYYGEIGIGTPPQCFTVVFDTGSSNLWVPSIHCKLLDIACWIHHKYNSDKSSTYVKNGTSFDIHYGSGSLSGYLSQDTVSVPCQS
Sequence of Cathepsin D (P07339 169-412 limits assumed): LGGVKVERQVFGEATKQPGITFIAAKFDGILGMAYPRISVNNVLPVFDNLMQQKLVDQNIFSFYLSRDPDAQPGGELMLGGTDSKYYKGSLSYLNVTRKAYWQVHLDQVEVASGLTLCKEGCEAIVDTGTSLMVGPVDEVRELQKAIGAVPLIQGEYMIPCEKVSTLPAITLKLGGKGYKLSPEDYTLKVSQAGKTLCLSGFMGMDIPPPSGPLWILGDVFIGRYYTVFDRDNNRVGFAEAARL
Sequence of Beta-secretase 1 (P56817 whole entry): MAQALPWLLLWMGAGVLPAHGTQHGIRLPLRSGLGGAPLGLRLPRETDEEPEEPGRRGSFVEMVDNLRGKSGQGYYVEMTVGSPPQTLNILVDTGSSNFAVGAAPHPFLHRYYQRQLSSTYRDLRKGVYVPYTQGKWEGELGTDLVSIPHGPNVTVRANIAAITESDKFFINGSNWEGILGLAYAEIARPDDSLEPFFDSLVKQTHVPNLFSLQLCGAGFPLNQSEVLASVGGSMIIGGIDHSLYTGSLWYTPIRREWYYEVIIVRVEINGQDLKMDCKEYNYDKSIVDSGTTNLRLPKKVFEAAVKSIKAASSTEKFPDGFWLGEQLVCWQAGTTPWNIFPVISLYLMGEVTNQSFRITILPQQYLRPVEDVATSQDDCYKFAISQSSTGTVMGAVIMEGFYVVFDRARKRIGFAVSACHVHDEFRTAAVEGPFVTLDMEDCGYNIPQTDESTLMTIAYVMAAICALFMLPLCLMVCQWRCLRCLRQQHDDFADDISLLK
Sequence of Cytochrome P450 3A4 (P08684 whole entry): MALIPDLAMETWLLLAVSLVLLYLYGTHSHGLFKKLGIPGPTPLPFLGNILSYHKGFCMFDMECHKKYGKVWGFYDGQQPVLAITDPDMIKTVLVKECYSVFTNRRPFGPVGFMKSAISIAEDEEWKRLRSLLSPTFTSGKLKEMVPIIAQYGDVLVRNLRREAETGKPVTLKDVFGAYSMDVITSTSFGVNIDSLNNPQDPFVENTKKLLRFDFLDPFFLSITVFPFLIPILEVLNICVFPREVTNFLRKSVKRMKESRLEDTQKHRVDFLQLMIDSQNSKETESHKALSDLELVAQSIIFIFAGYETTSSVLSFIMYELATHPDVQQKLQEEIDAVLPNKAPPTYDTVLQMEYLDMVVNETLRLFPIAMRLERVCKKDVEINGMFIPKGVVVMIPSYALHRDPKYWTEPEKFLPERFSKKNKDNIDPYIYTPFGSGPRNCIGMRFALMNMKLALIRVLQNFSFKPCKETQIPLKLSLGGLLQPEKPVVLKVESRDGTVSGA

AUC(0-inf) [1]: 14.8 µM·h | concentration at 4 h [2]: 10 nM | Kp at 1 h [3]: 1.8 | efflux ratio at 2 h, 5 µM (MDR1 (human)): 5 | IC50 (Beta-secretase 1): 6 nM | concentration at 4 h [4]: 1860 nM | Kp at 4 h [5]: 0.3 | Drug uptake (Brain [6]): 0.11 nmol/g | concentration at 4 h [7]: 10 nM | Drug uptake (Brain [8]): 1.19 nmol/g | AUC(0-inf) [9]: 0.466 µM·h | IC50 (Cathepsin D): 690 nM | Drug uptake (Brain [10]): 0.01 nmol/g
SMILES: CC(C)(C)c1cccc(CN[C@H]2CS(=O)(=O)C[C@@H](Cc3cc(F)c(N)c(OCC(F)(F)F)c3)[C@@H]2O)c1

AUC(0-inf) [11]: 4.07 µM·h | concentration at 1 h [12]: 60 nM | AUC(0-inf) [13]: 0.398 µM·h | Drug uptake (Brain [14]): 0.23 nmol/g | Drug uptake (Brain [15]): 0.15 nmol/g | IC50 (Cytochrome P450 3A4): 300 nM | Kp at 1 h [16]: 0.3 | Kp at 1 h [17]: 0.5
SMILES: CC(C)(C)c1cccc(CN[C@H]2CS(=O)(=O)C[C@@H](Cc3cc(F)c(N)c(OC(C(F)(F)F)C(F)(F)F)c3)[C@@H]2O)c1
